Marks after values point to notes of the source that are not given here.
What was measured:
BTN3A1 BFI(R448A) = BTN3A1 BFI(R448A) (Homo sapiens, UniProt O00481, R448A); experiment: GDP-BODIPY fluorescence polarization competitive binding assay, BFI; conditions: n ≥ 3
Vγ9Vδ2 T cells [1] = experiment: Vγ9Vδ2 T cell proliferation assay; type: cell-based, human; conditions: for T cell expansion above non-stimulated baseline: positive controls at 0.1 μM; for signs of Vγ9Vδ2 T cell stimulation: proliferation assay, Supplemental Figure S1C–D
wt-BFI domain of BTN3A1 = wt-BFI domain of BTN3A1 (Homo sapiens, UniProt O00481); experiment: GDP-BODIPY fluorescence polarization competitive binding assay, wt-BFI; conditions: n ≥ 3
Chain of wt-BFI domain of BTN3A1 (O00481 272-513 limits assumed): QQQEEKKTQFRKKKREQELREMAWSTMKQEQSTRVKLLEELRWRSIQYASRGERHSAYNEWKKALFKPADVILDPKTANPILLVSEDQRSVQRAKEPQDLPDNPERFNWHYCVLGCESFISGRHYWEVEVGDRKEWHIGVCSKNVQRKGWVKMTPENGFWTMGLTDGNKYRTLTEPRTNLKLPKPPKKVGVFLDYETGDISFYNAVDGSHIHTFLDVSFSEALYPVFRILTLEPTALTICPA

BTN3A1 BFI(W421A) = BTN3A1 BFI(W421A) (Homo sapiens, UniProt O00481, W421A); experiment: GDP-BODIPY fluorescence polarization competitive binding assay, BFI; conditions: n ≥ 3
Chain of BTN3A1 BFI(W421A) (O00481 272-513 W421A limits assumed): as the sequence (O00481 272-513 limits assumed) above, with W150A counted along it

BFI = conditions: read-out: ITC Kd for BFI; previous ITC experiments; cited from earlier work
BTN3A1 BFI(R442A) = BTN3A1 BFI(R442A) (Homo sapiens, UniProt O00481, R442A); experiment: GDP-BODIPY fluorescence polarization competitive binding assay, BFI; conditions: n ≥ 3
Chain of BTN3A1 BFI(R442A) (O00481 272-513 R442A limits assumed): as the sequence (O00481 272-513 limits assumed) above, with R171A counted along it

BTN3A1 BFI(M424A) = BTN3A1 BFI(M424A) (Homo sapiens, UniProt O00481, M424A); experiment: as above; conditions: n ≥ 3, ambiguous, approximate slope estimated by GraphPad
Chain of BTN3A1 BFI(M424A) (O00481 272-513 M424A limits assumed): as the sequence (O00481 272-513 limits assumed) above, with M153A counted along it

BTN3A1 BFI(R499A) = BTN3A1 BFI(R499A) (Homo sapiens, UniProt O00481, R499A); experiment: as above; conditions: n ≥ 3
Chain of BTN3A1 BFI(R499A) (O00481 272-513 R499A limits assumed): as the sequence (O00481 272-513 limits assumed) above, with R228A counted along it

BTN3A1 = conditions: previously reported ITC experiments; no reference given; cited from earlier work
Vγ9Vδ2 T cells [2] = conditions: read-out: Proliferation EC50 (μM) with 95% CI; footnote a; ref Hsiao 2014; cited from earlier work
[3] = system: Human PBMCs containing naïve Vγ9Vδ2 T cells; experiment: IFN-γ production of PBMCs by ELISA; type: cell-based; conditions: for EC50: Homo sapiens, PBMC, 48 h, read-out: IFN-γ EC50 (μM) with 95% CI
[4] = system: peripheral blood mononuclear cells (PBMCs); experiment: Ligand uptake: disappearance of prodrug from media incubated with PBMCs; type: in vitro ADME; conditions: 10 μM with PBMCs, 24 hours, 37 °C
Summary of the method: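 PBMCs at 1,000,000 cells/mL in T cell media were incubated at 37 °C with test prodrug at 10 μM final, or with media alone. Samples were taken at 0, 6, 24 and 48 h and spun. The supernatant was mixed with acetonitrile, re-spun and stored at −20 °C. UPLC-MS used a C18 column with a 25–80% acetonitrile gradient over 8 min. The integrated molecular-ion signal was expressed relative to t = 0.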

[5] = dose-response, 48 hours, concentration not given

Chain of BTN3A1 BFI(R448A) (O00481 272-513 R448A limits assumed): as the sequence (O00481 272-513 limits assumed) above, with R177A counted along it

## C/C(=C\COP(=O)(O)OP(=O)(O)O)CO [Compound 1, (E)-4-hydroxy-3-methyl-but-2-enyl diphosphate]
BTN3A1 BFI(R448A)
  Probe displacement (mP) range with 95% CI: 26.2 (12 – 40) mP
Vγ9Vδ2 T cells [1]
  T cell expansion above non-stimulated baseline: significantly expanded T cells
wt-BFI domain of BTN3A1
  Probe displacement (mP) range with 95% CI: 30.6 (25 – 36) mP
BTN3A1 BFI(W421A)
  Probe displacement (mP) range with 95% CI: 56.7 (40 – 73) ^* mP
BFI
  Kd: 2.36 µM
BTN3A1 BFI(R442A)
  Probe displacement (mP) range with 95% CI: 19.4 (13 – 26) mP
BTN3A1 BFI(M424A)
  Probe displacement (mP) range with 95% CI: 59.1^a (38 – 81) ^* mP
BTN3A1 BFI(R499A)
  Probe displacement (mP) range with 95% CI: 55.0 (21 – 78) ^* mP

## C/C(=C\CCP(=O)(O)O)CO [Compound 5]
BTN3A1
  ITC dissociation constant (Kd): not calculable
Vγ9Vδ2 T cells [2]
  EC50: 4 µM

## CC(C)=CCCCCP(=O)(OCOC(=O)C(C)(C)C)OCOC(=O)C(C)(C)C [Compound 14, (((6-Methylhept-5-en-1-yl)phosphoryl)bis(oxy))bis(methylene) bis(2,2-dimethylpropanoate)]
Vγ9Vδ2 T cells [1]
  signs of Vγ9Vδ2 T cell stimulation: neither intermediate 14 nor 15 displayed signs of Vγ9Vδ2 T cell stimulation

## C/C(=C\CCP(=O)(O)CP(=O)(O)O)CO [Compound 7]
[3]; 100 μM, 48 hours
  stimulation of IFN-γ production at 100 μM: did stimulate IFN-γ production
[3]
  EC50: > 100 µM

## O=P([O-])([O-])OP(=O)([O-])[O-].[Na+].[Na+].[Na+].[Na+] [NaPP, sodium diphosphate]
[3]; [5]
  stimulation of IFN-γ production: Neither zoledronate (4) nor sodium diphosphate stimulated IFN-γ production

## C/C(=C\CCCCP(=O)(OCOC(=O)C(C)(C)C)OCOC(=O)C(C)(C)C)CO [Compound 11, (E)-(((7-hydroxy-6-methylhept-5-en-1-yl)phosphoryl)bis(oxy))bis(methylene) bis(2,2-dimethylpropanoate)]
[4]
  parent ion detected in media relative to t = 0: less than 1%
Vγ9Vδ2 T cells [1]; concentrations up to 100 μM
  stimulation of T cell proliferation: neither prodrug 11 nor salt 10 (Supplemental Figure S1B) stimulated T cell proliferation
[3]; concentrations up to 100 μM, 48 hours
  stimulation of IFN-γ production: did not stimulate

## O=P(O)(O)C(O)(Cn1ccnc1)P(=O)(O)O [Compound 4, zoledronate]
[3]; [5]
  stimulation of IFN-γ production: Neither zoledronate (4) nor sodium diphosphate stimulated IFN-γ production

## C/C(=C\CCP(=O)(CP(=O)(OCOC(=O)C(C)(C)C)OCOC(=O)C(C)(C)C)OCOC(=O)C(C)(C)C)CO (centres unmarked) [Compound 8]
[3]
  IFN-γ potency of prodrug 8 relative to its salt 7: 100 times
  EC50: > 1 µM

## COP(=O)(CCCC/C=C(\C)CO)OC [Compound 15, Dimethyl (E)-(7-hydroxy-6-methylhept-5-en-1-yl) phosphonate]
Vγ9Vδ2 T cells [1]
  signs of Vγ9Vδ2 T cell stimulation: neither intermediate 14 nor 15 displayed signs of Vγ9Vδ2 T cell stimulation

## C/C(=C\CCP(=O)(OCOC(=O)C(C)(C)C)OCOC(=O)C(C)(C)C)CO [Compound 6]
[4]
  parent ion detected in media relative to t = 0: less than 1%
Vγ9Vδ2 T cells [1]
  T cell expansion above non-stimulated baseline: significantly expanded T cells

From paper PMC7701984 (Journal of medicinal chemistry, 2019)
